# Source: PubChem BioAssay
# The list is not random: actives were taken first. Their share in the collection is about 11%.
# S1P3 agonist: agonists of human S1P3 receptor; AID 373; 60,000 tested, 0.1% active; Q99500; activation, % at 4.5 µM; S1P3 NFAT-BLA reporter cells, agonism, FRET ratio; relative to 1 µM S1P, basal subtracted;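 active = activation above the screen-wide mean plus 3 SD, cut at about 4.5% in these data, passing the limit was not always enough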
#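 Material: Human S1P3 NFAT-BLA reporter CHO cells | Incubation: Overnight plating, 4 h compound 37 °C, 2 h substrate RT | Signal: FRET β-lactamase substrate fluorescence, excitation 405 nm, 460/535 nm emission ratio, background-subtracted | Compound: 4.5 µM final, single dose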
# M1 antagonist: blocks the rat M1 muscarinic receptor response to acetylcholine; P08482; CHO-M1 cells, Fluo-4 calcium, ACh EC80 antagonist mode; hits give low values; B-score at 10 µM; 64,000 tested, 3.4% active;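 active = calcium fluorescence response, raw or row-and-column corrected B-score, differing from the plate sample mean either way at a set confidence level, mostly lower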
# Target sequence (P08482 whole entry, looked up): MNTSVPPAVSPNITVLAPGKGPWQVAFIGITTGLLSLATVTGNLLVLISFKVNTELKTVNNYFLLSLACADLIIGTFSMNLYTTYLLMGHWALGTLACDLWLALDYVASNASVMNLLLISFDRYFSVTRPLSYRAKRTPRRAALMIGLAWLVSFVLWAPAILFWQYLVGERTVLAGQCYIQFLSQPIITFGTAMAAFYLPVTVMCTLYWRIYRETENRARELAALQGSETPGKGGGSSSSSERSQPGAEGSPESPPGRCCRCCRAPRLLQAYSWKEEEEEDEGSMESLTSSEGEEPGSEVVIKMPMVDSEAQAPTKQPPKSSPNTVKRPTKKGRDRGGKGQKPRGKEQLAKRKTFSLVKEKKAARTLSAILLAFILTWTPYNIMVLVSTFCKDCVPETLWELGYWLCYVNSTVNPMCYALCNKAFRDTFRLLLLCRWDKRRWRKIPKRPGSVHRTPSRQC
# M1 ag: M1 muscarinic receptor agonism; 64,000 tested, 3% active; CHO-M1 cells, Fluo-4 calcium fluorescence, agonist mode; hits give high values; B-score at 10 µM;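 active = fluorescence rise, raw or as B-score row- and column-corrected plate score, outside the 99.7% band of its plate's samples, either direction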
# D1 mod: D1 dopamine receptor (human) allosteric modulation. P21728. HEK293 D1, CRE-luciferase, dopamine EC30 potentiation; actives deviate in either direction. B-score at 10 µM. 58,000 tested, 5.9% active;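 active = luminescence count or its row- and column-corrected plate score outside the 99.7% band of the plate's sample wells, on either side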
# S1P1 ag pot: agonists and agonism potentiators of human S1P1 receptor | activation, % at 9.5 µM | S1P1 CRE-bla cells, forskolin, beta-lactamase FRET, potentiator mode; S1P1 agonist co-added at EC20, 2 nM; 100% = saturating reference agonist, 0% = basal | 56,000 tested, 0.57% active | AID 449 | P21453;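 active = activation above a cutoff set at the mean activation of all tested compounds plus 3 SD, cut at about 54% in these data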;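 note: forskolin at 4 µM as EC80 and the EC20 agonist is SEW2871; 100% = SEW2871 at its EC100 plus forskolin at EC80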
# D1 PAM confirm: confirmation of human D1 dopamine receptor allosteric modulators; shares compounds with D1 mod; HEK293 D1 CRE-luciferase, dopamine EC30 potentiation; hits give high values; luminescence at 10 µM; 2,200 tested, 88% active; AID 642;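 active = luminescence in either of two replicates above the same-plate mean plus 3 SD of the low-dose dopamine control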
# D1 no dopamine: secondary test of D1 modulators: activity without dopamine; luminescence at 10 µM; HEK293 D1 CRE-luciferase, luminescence, no dopamine; hits give high values; shares compounds with D1 mod; 1,900 tested, 0.8% active; AID 646; in the data active = luminescence above about 3900
# Isoprot counter: counter-screen for D1 modulators: isoproterenol response in HEK293 cells; shares compounds with D1 mod; HEK293 D1 CRE-luciferase, isoproterenol EC30 counter-screen; hits give high values; luminescence at 10 µM; 2,200 tested, 63% active; AID 647;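 active = luminescence in either replicate above plate mean of wells with a partly effective reference agonist dose plus 3 SD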;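 note: isoproterenol raises cAMP through native beta-adrenoceptor Gs so signal bypasses D1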
# * = called active by the depositor; x = no result given.
SMILES,S1P3 agonist,M1 antagonist,M1 ag,D1 mod,S1P1 ag pot,D1 PAM confirm,D1 no dopamine,Isoprot counter
CCOC(=O)c1sc(NC(NC(=O)c2ccco2)(C(=O)OC)C(F)(F)F)nc1C (centres undefined),0.3,-1.96,0.137,5.6*,2.4,8940*,1520,3624*
CC(C)NC(=O)CN1CCN(c2ncccn2)CC1,-1.0,-0.386,-0.305,-0.445,-1.8,x,x,x
N#Cc1nc(-c2ccccc2Cl)oc1N1CCOCC1,-1.1,-0.0448,0.262,4.83*,-36.1,7844*,1764,3180
C/C=C/CSc1nc2c(c(=O)[nH]c(=O)n2C)n1Cc1ccc(C)cc1,-0.7,0.175,0.00117,19.6*,-5.7,16484*,1496,6200*
CC1CCCCN1c1nc(-c2ccncc2)nc2ccccc12 (centres undefined),0.9,-0.711,-0.269,12.7*,-30.3,8444*,1504,3480*
Cn1c(=O)c2c(nc(SCC(=O)N3CCc4ccccc43)n2Cc2ccccc2)n(C)c1=O,-0.5,0.904,0.33,-0.0359,-3.5,x,x,x
c1coc(-c2nn3c(-c4ccco4)nnc3s2)c1,-0.1,1.4,1.6,2.82*,-16.0,12468*,1852,3112*
O=C(CSCc1cccc(Br)c1)N1CCOCC1,-1.1,0.0214,0.89,0.244,1.7,x,x,x
COc1cc2cc(C)c(SCC(=O)N3CCOCC3)nc2cc1OC,-1.1,-0.107,1.08,5.74*,-9.0,10104*,1624,4500*
CCOC(=O)c1c(NC(=O)CN2CCCCC2)sc2c1CCN(C(=O)OCC)C2,-2.4,-1.03,1.03,3.75*,-7.7,7072*,x,2824*
COc1ccc(C2c3c(oc4ccc(F)cc4c3=O)C(=O)N2CCN2CCOCC2)cc1OC (centres undefined),-0.5,0.0102,-0.679,-0.0438,-29.0,x,x,x
Cc1cc(C)c(C#N)c(SCC(=O)N2CCN(Cc3ccccc3)CC2)n1,-2.0,0.0587,0.0763,0.169,-2.9,x,x,x
CC(=O)c1nn(-c2cccc(Cl)c2)cc1C(=O)c1ccco1,-1.0,-0.474,-0.0484,4.26*,-47.8,12508*,1716,3036
c1ccc2c(c1)CCOC2CNCCCN1CCCCC1 (centres undefined),-3.0,-0.00401,-0.00583,x,5.9,x,x,x
C=CCNc1sc(C(=O)C(C)(C)C)c(N)c1C#N,1.9,0.00649,-0.575,9.31*,-40.5,21312*,1684,2876
Cc1cccc(-c2c3c(=O)n(C)c(=O)n(C)c3cn2-c2ccc(O)cc2)c1,0.5,-0.0817,0.229,4.15,-23.4,x,x,x
COC(=O)c1sccc1NC(=O)c1cc(C)on1,-0.3,0.0551,0.0655,3.44*,-33.6,10948*,1860,3180*
CCCCC(=O)Nc1cccc2c1C(=O)N(c1ccccc1)C2=O,-0.7,-0.398,1.87,1.69,-10.7,x,x,x
CCOC(=O)C(CCC#N)(CCC#N)C(=O)OCC,-1.2,-0.364,-0.486,0.755,x,x,x,x
Cc1ccc(-c2ccc(=O)n(CC(=O)N3CCN(c4cccc(C)c4)C(C)C3)n2)cc1 (centres undefined),-1.1,-0.258,0.465,0.582,8.1,x,x,x
COc1ccccc1CC(=O)N1CCCC1,0.3,0.0164,-0.286,0.918,x,x,x,x
CCC(CC)C(=O)Nc1ccccc1NC(C)=O,-0.3,-0.231,0.087,0.434,-16.9,x,x,x
CCCOn1c(OCC(C)C)nc2ccccc2c1=O,-0.5,-0.00336,0.147,4.46*,4.2,12220*,1508,3724*
N/C(CCN1CCCCC1)=N/O,-3.2,0.443,-0.455,-0.00536,4.5,x,x,x
COCCN1CN(S(=O)(=O)c2ccccc2)c2nc3ccccc3nc21,0.3,1.28,-1.13,6.62*,7.9,9164*,1496,3088*
SMILES,S1P3 agonist,M1 antagonist,M1 ag,D1 mod,S1P1 ag pot,D1 PAM confirm,D1 no dopamine,Isoprot counter
N#Cc1nc(Cc2ccccc2)oc1NCc1ccccc1Cl,-1.0,-1.64,0.213,11.7*,x,11100*,1556,4116*
COc1ccc2[nH]c(=O)c(CN(Cc3ccco3)Cc3nnnn3Cc3ccccc3)cc2c1,-0.7,-0.18,-0.462,0.538,-1.4,x,x,x
CC(=O)OCCOc1nc(N(C)C)nc(N(C)C)n1,-1.0,0.277,0.25,0.187,-15.3,x,x,x
COC(=O)C(C)Sc1nc2c(c(=O)n(C)c(=O)n2C)n1CCC(C)C (centres undefined),-1.1,-1.22,0.622,x,-13.2,x,x,x
CC(C)(C)NC(=O)c1ccccc1-c1nc(-c2ccccc2Cl)no1,-0.4,-0.453,1.11,0.556,3.7,x,x,x
CCNc1nc(NCC)nc(OCCOC(=O)c2ccccc2)n1,-0.4,1.13,-0.386,6.86*,-4.6,16012*,1704,3588*
O=C(O)CCCC(=O)Nc1ccccc1Br,-0.8,1.31,0.247,7.16*,-4.6,4184,x,2368
COc1cccc(-c2cc(C(F)(F)F)n3nc(N)nc3n2)c1,0.1,0.308,1.04,7.26*,-34.0,15000*,1596,6680*
COCCNC(=O)CSc1nc(-c2ccc(OC)c(OC)c2)cc(C(F)(F)F)n1,-0.2,0.197,-0.882,9.35*,-31.6,12172*,1680,6624*
CCSc1nc2c(c(=O)[nH]c(=O)n2C)n1C/C=C(/C)Cl,0.8,0.263,-0.0366,14*,-18.7,19268*,1408,6604*
COc1ccc(-c2nnc(-c3ccc(Br)o3)o2)cc1OC,-0.2,0.668,1.54,4.79*,10.5,8496*,1540,3300
Cc1ccc(-c2nc(CS(=O)CC(=O)NCCC(C)C)c(C)o2)cc1 (centres undefined),-0.3,-0.293,-0.162,-0.273,-31.8,x,x,x
O=C(O)CCC(=O)OC1CC2CCC1C2 (centres undefined),0.3,0.246,-0.11,0.00169,13.5,x,x,x
N#Cc1c(N)oc(-c2ccc3c(c2)OCO3)c1-c1ccc2c(c1)OCO2,x,0.921,-0.33,4.51*,x,26576*,1760,4016*
Cc1ccc(S(=O)(=O)C(C#N)c2nc3ccccc3nc2N2CCCC2)cc1 (centres undefined),-0.3,0.046,4.99,0.581,37.4,x,x,x
N#Cc1c(N)nc(-c2ccccc2)nc1-c1ccccc1,-0.4,0.027,-0.443,17.7*,-15.9,18844*,1712,3052
Nc1nc2n(n1)C(c1cccc(Br)c1)CC(c1ccc(F)cc1)N2 (centres undefined),-0.9,-0.312,-0.927,14.3*,0.2,13072*,1584,4192*
Cc1csc(/C(=N\O)c2csc(C)n2)n1,0.2,-0.00578,-0.0344,-1.22,-29.5,x,x,x
